Data published in ChEMBL document CHEMBL1157882, “Novel 2-[(benzylamino)methyl]pyrrolidine-3,4-diol derivatives as alpha-mannosidase inhibitors and with antitumor activities against hematological and solid malignancies” (Bioorg Med Chem, 2010).
Calls of active or inactive are those of the source. No cut-off for these calls is given here.

What was measured:
SK-BR-3 [1] = experiment: Cell cycle arrest in human SKBR3 cells by accumulation of cells at G1 phase at 100 uM after 48 hrs by propidium iodide-staining based flow cytometry (reference value: 54%); type: functional
A549 = experiment: Cytotoxicity against human A549 cells after 72 hrs by colorimetric assay; type: functional, cell-based; details: Homo sapiens, A549, 72 h; read-out: IC50
In short: (§1)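 Cells grown in McCoy's medium (adherent lines) or RPMI-1640 (U266), each with 10% FBS, L-glutamine and antibiotics, at 37 °C in 5% CO₂. Compound dissolved as a 100 mM DMSO stock, final DMSO ≤0.4%. Cells were exposed for 72 h across a 10^-2 to 400 µM range. Viability was read by CellTiter 96 Aqueous (2–4 h incubation, absorbance 490 nm). Triplicate wells; IC50 from curve fitting.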

SK-BR-3 [2] = experiment: Cell cycle arrest in human SKBR3 cells by accumulation of cells at S phase at 200 uM after 48 hrs by propidium iodide-staining based flow cytometry (reference value: 30%); type: functional
SK-BR-3 [3] = experiment: Cytotoxicity against human SKBR3 cells after 72 hrs by colorimetric assay; type: functional, cell-based; details: Homo sapiens, SK-BR-3, 72 h; read-out: IC50; in short: as §1
[4] = Cytotoxicity in human multiple myeloma cells assessed as pre-necrotic cells at 50 uM after 24 hrs by annexin V/propidium iodide staining based flow cytometry (reference value: 42.1%); type: functional, Multiple myeloma cell
MCF7 = experiment: Decrease in ID1 mRNA level in human MCF7 cells at 50 uM after 12 hrs by TLDA; type: functional, cell-based
In short: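 SKBR3 or MCF7 cells, 2×10⁵/well, treated with 50 µM for 12 h. Total RNA was column-purified and reverse-transcribed with random hexamers, then assayed on TaqMan low-density arrays. Expression was normalised to RPLP0, with fold change versus DMSO-vehicle cells calculated as 2^-ΔΔCT. Q-PCR run in duplicate per gene.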

[5] = Cytotoxicity in human multiple myeloma cells assessed as late apoptotic/necrotic cells at 50 uM after 24 hrs by annexin V/propidium iodide staining based flow cytometry (reference value: 9.1%); type: functional, Multiple myeloma cell
[6] = Cytotoxicity in human B-CLL assessed as early apoptotic cells at 50 uM after 24 hrs by annexin V/propidium iodide staining based flow cytometry (reference value: 3.6 to 20.2%); type: functional
Bos taurus = species: Bos taurus; experiment: Inhibition of beta-N-acetylglucosaminidase from bovine kidney at pH 4; set-up: concentration or dose not given beside the values; details: concentration not given here
[7] = Cytotoxicity in human multiple myeloma cells assessed as early apoptotic cells at 50 uM after 24 hrs by annexin V/propidium iodide staining based flow cytometry (reference value: 0.1%); type: functional, Multiple myeloma cell
[8] = Cytotoxicity in human multiple myeloma cells assessed as late apoptotic/necrotic cells at 100 uM after 24 hrs by annexin V/propidium iodide staining based flow cytometry (reference value: 9.1%); type: functional, Multiple myeloma cell
Jurkat = experiment: Cytotoxicity against human Jurkat cells after 72 hrs by colorimetric assay; type: functional, cell-based; details: Homo sapiens, Jurkat, 72 h; read-out: IC50
[9] = Inhibition of alpha-mannosidase from jack bean at pH 5; set-up: species or system Canavalia ensiformis
SK-BR-3 [10] = experiment: Cell cycle arrest in human SKBR3 cells by accumulation of cells at G2/M phase at 50 uM after 48 hrs by propidium iodide-staining based flow cytometry (reference value: 16%); type: functional
SK-BR-3 [11] = experiment: Decrease in hTERT mRNA level in human SKBR3 cells at 50 uM after 12 hrs by TLDA; type: functional, cell-based
In short: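 SKBR3 and MCF7 cells seeded at 2 × 10⁵ per well, treated 12 h with 50 µM compound (DMSO stock); total RNA extracted, cDNA made with random hexamers, gene expression profiled by TaqMan low-density arrays (qPCR, duplicate per gene). Normalised to RPLP0; fold change versus DMSO vehicle-treated cells, calculated as 2^-ΔΔCT.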

[12] = Cytotoxicity in human B-CLL assessed as early apoptotic cells at 200 uM after 24 hrs by annexin V/propidium iodide staining based flow cytometry (reference value: 3.6 to 20.2%); type: functional
Helix pomatia = experiment: Inhibition of beta-mannosidase from snail at pH 4; set-up: concentration or dose not given beside the values; details: concentration not given here
[13] = Cytotoxicity in human multiple myeloma cells assessed as early apoptotic cells at 100 uM after 24 hrs by annexin V/propidium iodide staining based flow cytometry (reference value: 0.1%); type: functional, Multiple myeloma cell

inhibition (Bos taurus): < 10%
IC50 [9]: 5 µM
Ki [9]: 2.7 µM
inhibition (Helix pomatia): < 10%
SMILES: OC[C@H](NC[C@H]1NC[C@H](O)[C@@H]1O)c1ccc(-c2ccc(C(F)(F)F)cc2)cc1
Activity (SK-BR-3 [1]): 48%
IC50 (A549): 152 µM
Activity (SK-BR-3 [2]): 16%
IC50 (SK-BR-3 [3]): 48 µM
Activity [4]: 17%
Activity (MCF7): Active
Activity [5]: 37.9%
Activity [6]: 11.3%
Activity [7]: 2.3%
Activity [8]: 52.6%
IC50 (Jurkat): 75 µM
Activity (SK-BR-3 [10]): 13%
Activity (SK-BR-3 [11]): Active
Activity [12]: 1%
Activity [13]: 2.6%
